{"data": "Results from different studies", "CAMK4": "Calcium/calmodulin-dependent protein kinase type IV (CAMK4, Homo sapiens, UniProt Q16566)", "SMO D473H": "Protein smoothened (SMO, Homo sapiens, UniProt Q99835, D473H)"}
{"SMILES": "Nc1ncc(-c2nc(N3CCOCC3)nc(N3CCOCC3)n2)c(C(F)F)n1", "target": "CAMK4", "test": "binding, competition with immobilised ligand", "conditions": "10 µM", "quantity": "remaining binding", "value": "66%"}
{"SMILES": "O=C(Nc1cccnn1)N1CCN([C@@H]2CCOc3cc(C(F)(F)F)ccc32)CC1", "target": "Peroxisome proliferator-activated receptor gamma (PPARG, Homo sapiens, UniProt P37231)", "test": "cell-free assay", "conditions": "20 µM", "quantity": "inhibition", "value": "18%"}
{"SMILES": "Cc1ncc(C)n2nc(/C=C/c3nc(N4CCCC4)cc(N4CCOCC4)n3)nc12", "target": "Angiotensin-converting enzyme (ACE, Homo sapiens, UniProt P12821)", "test": "enzyme activity, inhibitor", "conditions": "10 µM", "quantity": "inhibition", "value": "-13%"}
{"SMILES": "Cc1cnc(-c2cc(N3CCN(C(=O)CCS(C)(=O)=O)CC3)ncc2Cl)c(C)c1", "target": "SMO D473H", "test": "GTPγS binding, agonist, radiometric", "conditions": "cell membranes", "quantity": "Emax", "value": "-76.3%"}
{"SMILES": "C#Cc1n[nH]c2c(-c3cn(C(C)c4ccccn4)c(=O)[nH]c3=O)cc(F)cc12 (stereo not shown)", "target": "AP2-associated protein kinase 1 (AAK1, Homo sapiens, UniProt Q2M2I8)", "test": "enzyme activity, inhibitor", "conditions": "1 µM", "quantity": "inhibition", "value": "4.8%"}
{"SMILES": "Cc1nn(C)cc1-c1nc2c(N3CCN(Cc4ccc(Cl)cc4)CC3)c(Cl)cnc2[nH]1", "target": "CAMK4", "test": "binding, competition with immobilised ligand", "conditions": "1 µM", "quantity": "remaining binding", "value": "100%"}
{"SMILES": "CC1=C2C[C@H]3[C@@H](CC=C4C[C@@H](O)CC[C@@]43C)[C@@H]2CC[C@]12O[C@@H]1C[C@H](C)CN[C@H]1[C@H]2C", "target": "Protein smoothened (SMO, Homo sapiens, UniProt Q99835)", "test": "GTPγS binding, agonist, radiometric", "conditions": "cell membranes", "quantity": "Emax", "value": "-99.2%"}
{"SMILES": "CCN(CC)CCCC[C@H](NC(=O)[C@H](CC(C)C)NC(=O)[C@H](C)NC(=O)[C@H](Cc1ccccc1)NC(=O)c1ccc(C(C)(C)C)cc1)C(=O)N[C@@H](CO)C(=O)OC", "target": "Histone-lysine N-methyltransferase 2A (KMT2A, Homo sapiens, UniProt Q03164)", "test": "thermal stability, DSF", "conditions": "25 µM", "quantity": "ΔTm", "value": "0.04 °C"}
{"SMILES": "COc1cc(C(=O)NC(N)=Nc2ccc(C)c(NC(=O)c3ccc(-c4ccccc4)cc3)c2)cc(OC)c1OC", "target": "SMO D473H", "test": "GTPγS binding, agonist, radiometric", "conditions": "cell membranes", "quantity": "Emax", "value": "-115%"}
{"SMILES": "COc1ncccc1-c1cnn2ccc(N3CCN(C(=O)OC(C)C)CC3)nc12", "target": "CAMK4", "test": "binding, competition with immobilised ligand", "conditions": "1 µM", "quantity": "remaining binding", "value": "100%"}
